Legend:
[1] = Stability in mouse liver microsomes assessed as parent compound remaining after 30 mins; format: ADME, microsome; conditions: read-out: Stability
Summary of the method: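 Compound was incubated with mouse liver microsomes for 30 minutes. The read-out was the percent of compound remaining.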

[2] = tested on: MV4-11; test: Growth inhibition of human MV411 cells after 72 hrs by Celltiter-Glo luminescent cell viability assay; format: functional; conditions: MV4-11, 72 h
Summary of the method: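 Anti-proliferative activity was tested in MV-4-11 cells. Each GI50 is the mean of at least two separate assay runs.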

[3] = target: T1, Bromodomain-containing protein 4 (Homo sapiens, UniProt O60885); test: Inhibition of His-epitope tagged BRD4 bromodomain 1 (44 to 168 residues) (unknown origin) using biotinylated K5,8,12,16 tetra-acetylated histone H4 (1 to 20 residues) peptide as substrate measured after 1 hr by Alphascreen assay
Summary of the method: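 Binding to the isolated BRD4 first bromodomain was measured by AlphaScreen. Each IC50 is the mean of at least two separate assay runs.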

[4] = Half life in mouse plasma; format: ADME, cell-free
Summary of the method: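 Compound stability in mouse plasma, expressed as a half-life.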

[5] = Chemical stability of the compound in acid; format: physicochemical
[6] = target: T1, Bromodomain-containing protein 4; test: Inhibition of BRD4 in human MV411 cells assessed as reduction in MYC mRNA expression; format: cell-based
[7] = Drug uptake in athymic Hsd:Foxn1nu mouse plasma assessed as unbound fraction at 5 mg/kg, po administered as single dose by mass spectrometric analysis; format: ADME, organism-based; conditions: in vivo
[8] = tested on: MV4-11; test: Antitumor activity against human MV411 cells xenografted in athymic Hsd:Foxn1nu mouse assessed as tumor growth inhibition at 12.5 mg/kg, po administered twice daily for 20 days measured weekly twice during compound dosing relative to control; format: functional; conditions: MV4-11, po, 480 h, read-out: TGI
[9] = tested on: Mus musculus; test: Reduction in MYC mRNA level in tumor of athymic Hsd:Foxn1nu mouse xenografted with human MV411 cells at 12.5 mg/kg, po administered as single dose measured after 4 hrs by qRT-PCR analysis relative to control; format: functional
Summary of the method: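 Athymic nude mice bearing MV-4-11 xenografts received a single oral dose of 12.5 mg/kg. Tumor MYC levels were compared with those of vehicle-treated mice.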

[10] = Toxicity in po dosed athymic Hsd:Foxn1nu mouse administered twice daily for 5 days; format: organism-based; conditions: in vivo
Summary of the method: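 Tolerability study in athymic nude mice given repeat oral doses twice daily for five days. The value reported is the estimated maximum tolerated dose.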

[11] = Drug uptake in po dosed mouse plasma; format: ADME, organism-based; conditions: in vivo

| SMILES | remaining at 0.5 h [1] [%] | GI50 [2] [nM] | IC50 [3] [nM] | half-life [4] [min] | further results |
| --- | --- | --- | --- | --- | --- |
| CC(=O)N1c2ccc(-c3cnn(C(C)C)c3)cc2N(C(=O)C2CC2)C[C@@H]1C | 24 | 580 | 420 | – | – |
| C[C@H]1CN(C(=O)c2ccco2)c2cc(-c3ccc(S(C)(=O)=O)cc3)ccc2N1C=O | – | – | > 25000 | – | – |
| CC(=O)N1c2ccccc2N(C(=O)CC(C)C)C[C@@H]1C | – | – | > 50000 | – | – |
| CCC(=O)N1c2ccc(-c3ccc(S(C)(=O)=O)cc3)cc2N(C(=O)c2ccco2)C[C@@H]1C | 11 | 550 | 1400 | 18 | – |
| CC(=O)N1c2ccccc2N(C(=O)c2ccco2)C[C@@H]1C | – | – | 14000 | – | – |
| CC(=O)N1c2ccc(-c3ccc(S(C)(=O)=O)cc3)cc2N(C(=O)C2CC2)C[C@@H]1C | 100 | 830 | 1700 | > 24 | – |
| CC(=O)N1c2ccc(-c3ccc(C(=O)N4CCNCC4)cc3)cc2N(C(=O)C2CC2)C[C@@H]1C | 100 | 120 | 380 | 3 | – |
| CNC(=O)c1cccc(-c2ccc3c(c2)N(C(=O)c2ccco2)C[C@H](C)N3C(C)=O)c1 | – | 770 | 790 | – | – |
| CC(=O)N1c2ccccc2N(C(=O)C2CCCC2)C[C@@H]1C | – | – | 43000 | – | – |
| CC(=O)N1c2ccc(-c3cnn(C4COC4)c3)cc2N(C(=O)C2CC2)C[C@@H]1C | 100 | 440 | 370 | > 24 | Stability [5]: Unstable |
| CC(=O)N1c2ccc(-c3ccc(N4CCS(=O)(=O)CC4)cc3)cc2N(C(=O)C2CC2)C[C@@H]1C | 95 | 220 | 100 | > 24 | IC50 [6]: 460 nM; Drug uptake(free) [7]: Not Active; inhibition in vivo at 12.5 mg/kg [8]: 100%; fold change (FC) [9]: 0.2; MTD at 120 h [10]: 12.5 mg/kg |
| CC(=O)N1c2ccc(-c3ccc(S(C)(=O)=O)cc3)cc2N(C(=O)c2ccco2)C[C@@H]1C | – | 400 | 1600 | – | – |
| C[C@H]1CN(C(=O)c2ccco2)c2cc(-c3ccc(S(C)(=O)=O)cc3)ccc2N1C(=O)C1CC1 | 19 | 280 | 760 | > 24 | – |
| CC(=O)N1c2ccc(-c3ccccc3)cc2N(C(=O)c2ccco2)C[C@@H]1C | – | 350 | 1600 | – | – |
| CC(=O)N1c2ccccc2N(C(=O)c2ccccc2)C[C@@H]1C | – | – | > 50000 | – | – |
| CC(=O)N1c2ccc(-c3cnn(C)c3)cc2N(C(=O)c2ccco2)C[C@@H]1C | – | 210 | 380 | – | – |
| COC(=O)N1c2ccc(-c3ccc(S(C)(=O)=O)cc3)cc2N(C(=O)c2ccco2)C[C@@H]1C | 14 | 320 | 650 | 22 | – |
| CC(=O)N1c2ccc(-c3ccc(S(C)(=O)=O)cc3)cc2N(C(=O)OC(C)C)C[C@@H]1C | 99 | 350 | 260 | 6 | – |
| CC(=O)N1c2ccc(-c3cnn(C4CNC4)c3)cc2N(C(=O)C2CC2)C[C@@H]1C | 100 | 270 | 60 | > 24 | Drug uptake [11]: Not Active |
